Our source for the IC50 and Ratio IC50 values is ChEMBL document CHEMBL3785023, “Development and Pharmacological Characterization of Selective Blockers of 2-Arachidonoyl Glycerol Degradation with Efficacy in Rodent Models of Multiple Sclerosis and Pain” (J Med Chem, 2016).

Some results are limits rather than exact numbers.

Experiment [1] deals with T1, Monoglyceride lipase (Homo sapiens, UniProt Q99685).
T1 sequence (Q99685 whole entry): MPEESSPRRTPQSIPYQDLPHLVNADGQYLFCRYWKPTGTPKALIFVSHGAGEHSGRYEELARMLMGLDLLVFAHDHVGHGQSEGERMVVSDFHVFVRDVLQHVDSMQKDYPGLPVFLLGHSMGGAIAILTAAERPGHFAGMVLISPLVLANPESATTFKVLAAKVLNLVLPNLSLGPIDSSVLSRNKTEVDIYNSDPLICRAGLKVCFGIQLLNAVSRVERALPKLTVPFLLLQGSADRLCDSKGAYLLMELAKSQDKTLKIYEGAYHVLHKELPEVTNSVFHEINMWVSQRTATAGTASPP
Briefly: Inhibition of recombinant C-terminal His6-tagged human MAGL expressed in Escherichia coli using 2-arachidonoyl-[3H]-glycerol as substrate incubated for 20 mins by scintillation counting method.

Experiment [2] addresses T2, Fatty-acid amide hydrolase 1 (Rattus norvegicus, UniProt P97612).
T2 sequence (P97612 whole entry): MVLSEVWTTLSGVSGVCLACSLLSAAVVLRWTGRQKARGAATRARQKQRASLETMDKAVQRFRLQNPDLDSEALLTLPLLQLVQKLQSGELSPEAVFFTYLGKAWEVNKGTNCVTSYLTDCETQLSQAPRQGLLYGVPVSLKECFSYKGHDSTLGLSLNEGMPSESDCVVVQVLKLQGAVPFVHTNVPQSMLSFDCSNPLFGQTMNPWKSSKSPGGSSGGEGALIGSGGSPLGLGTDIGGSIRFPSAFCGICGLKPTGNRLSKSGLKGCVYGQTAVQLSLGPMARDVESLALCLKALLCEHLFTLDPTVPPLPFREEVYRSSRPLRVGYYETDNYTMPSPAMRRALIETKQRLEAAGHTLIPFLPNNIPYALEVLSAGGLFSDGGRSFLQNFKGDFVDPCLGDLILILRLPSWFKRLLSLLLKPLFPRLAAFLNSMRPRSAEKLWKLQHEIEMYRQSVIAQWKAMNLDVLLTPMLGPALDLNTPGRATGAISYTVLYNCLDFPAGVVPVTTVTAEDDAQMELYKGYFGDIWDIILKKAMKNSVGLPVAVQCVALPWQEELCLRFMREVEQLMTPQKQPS
Briefly: Inhibition of FAAH in rat brain membranes using N-arachidonoyl-[14C]-ethanolamine as substrate assessed as reduction in [14C]ethanolamine production incubated for 30 mins by scintillation counting method. Format: cell membranes, Membrane. In outline: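 10,000×g membrane fraction of rat brain (70 µg per sample) incubated in 50 mM Tris-HCl pH 9.5 at 37 °C for 30 min with N-arachidonoyl-[14C]-ethanolamine diluted with AEA. Released [14C]-ethanolamine measured by scintillation counting of the aqueous phase after CHCl3/MeOH 1:1 extraction. Means of three experiments.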

The nature of experiment [3]: Selectivity ratio of IC50 for human recombinant C-terminal His-tagged FAAH expressed in sf21 cells to IC50 for recombinant C-terminal His6-tagged human MAGL expressed in Escherichia coli. Put shortly: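 Ratio of IC50 values from two radiometric assays, each read by scintillation counting of the aqueous phase after CHCl3/MeOH 1:1 extraction. MGL assay: 10,000xg cytosolic fraction of human recombinant MGL (0.05 µg/sample), 50 mM Tris-HCl pH 7.0, 37 °C, 20 min, 2-arachidonoyl-[3H]-glycerol. FAAH assay: human recombinant FAAH (2 µg/sample), pH 9.5, 37 °C, 30 min, [14C]-anandamide. Means of three experiments.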

Experiment [4] has as its target T3, Fatty-acid amide hydrolase 1 (Mus musculus, UniProt O08914).
T3 sequence (O08914 whole entry): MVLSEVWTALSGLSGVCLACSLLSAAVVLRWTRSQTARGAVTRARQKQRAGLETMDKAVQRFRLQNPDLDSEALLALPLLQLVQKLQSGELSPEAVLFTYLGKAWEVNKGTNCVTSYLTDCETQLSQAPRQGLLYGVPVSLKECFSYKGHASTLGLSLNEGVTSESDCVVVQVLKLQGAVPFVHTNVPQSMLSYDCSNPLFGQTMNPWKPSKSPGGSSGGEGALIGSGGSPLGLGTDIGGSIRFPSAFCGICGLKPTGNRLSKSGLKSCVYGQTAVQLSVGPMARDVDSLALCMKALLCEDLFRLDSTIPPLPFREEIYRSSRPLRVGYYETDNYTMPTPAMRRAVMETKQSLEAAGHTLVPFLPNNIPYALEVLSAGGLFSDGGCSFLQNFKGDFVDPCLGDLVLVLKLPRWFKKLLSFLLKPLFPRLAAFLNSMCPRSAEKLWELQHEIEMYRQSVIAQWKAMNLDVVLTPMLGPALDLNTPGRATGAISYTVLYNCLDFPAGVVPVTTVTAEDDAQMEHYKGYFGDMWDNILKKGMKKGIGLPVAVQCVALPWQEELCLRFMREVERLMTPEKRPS
Briefly: Inhibition of FAAH in mouse brain membrane using [13C]oleamide as substrate by LC-MS analysis. Format: cell membranes.

The target of experiment [5] is T4, Fatty-acid amide hydrolase 1 (Homo sapiens, UniProt O00519).
T4 sequence (O00519 whole entry): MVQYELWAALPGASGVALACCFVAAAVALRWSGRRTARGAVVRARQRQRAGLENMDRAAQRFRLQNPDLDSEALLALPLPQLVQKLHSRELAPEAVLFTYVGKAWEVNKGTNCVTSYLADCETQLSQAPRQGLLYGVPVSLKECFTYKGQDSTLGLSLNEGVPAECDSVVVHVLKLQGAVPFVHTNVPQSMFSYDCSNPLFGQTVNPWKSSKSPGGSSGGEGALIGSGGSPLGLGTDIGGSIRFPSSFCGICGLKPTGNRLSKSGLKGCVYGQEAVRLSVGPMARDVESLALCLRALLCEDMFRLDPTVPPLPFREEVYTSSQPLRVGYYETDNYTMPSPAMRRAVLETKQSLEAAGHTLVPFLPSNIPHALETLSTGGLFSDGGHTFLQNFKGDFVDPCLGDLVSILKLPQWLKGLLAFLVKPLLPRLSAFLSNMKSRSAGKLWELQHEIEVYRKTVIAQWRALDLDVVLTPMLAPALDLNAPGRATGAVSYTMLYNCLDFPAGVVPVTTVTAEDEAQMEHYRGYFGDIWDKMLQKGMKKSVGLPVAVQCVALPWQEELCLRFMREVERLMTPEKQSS
As to the kind of experiment: Inhibition of recombinant C-terminal His-tagged human FAAH expressed in sf21 cells using N-arachidonoyl-[14C]-ethanolamine as substrate assessed as reduction in [14C]ethanolamine production incubated for 30 mins by scintillation counting method. In outline:
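Human recombinant FAAH (2 µg/sample) incubated in 50 mM Tris-HCl, pH 9.5, 37 °C, 30 min with N-arachidonoyl-[14C]-ethanolamine diluted with unlabelled AEA. [14C]-ethanolamine released was quantified by scintillation counting of the aqueous phase after extraction with 2 volumes CHCl3/MeOH 1:1. Values are means of three experiments.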

In experiment [6] the target is T1, Monoglyceride lipase. As to the kind of experiment: Inhibition of recombinant C-terminal His6-tagged human MAGL expressed in Escherichia coli using 2-arachidonoyl-[3H]-glycerol as substrate preincubated for 10 mins followed by substrate addition measured after 20 mins by scintillation counting method. In outline: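 Human recombinant MGL (10,000xg cytosolic fraction, 0.05 µg/sample) is pre-incubated with compound for 10 min. It is then incubated 20 min at 37 °C in 50 mM Tris-HCl pH 7.0 with 2-arachidonoyl-[3H]-glycerol diluted with unlabelled 2-AG. The mix is extracted with 2 vol CHCl3/MeOH 1:1, and [3H]-glycerol in the aqueous phase is counted by scintillation. Values are means of three experiments.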

In general, IC50 refers to the concentration at which inhibition is half-maximal.

In the case of `O=C(N1CCCCC1)n1cncn1`, the IC50 on Monoglyceride lipase [1] is > 10 µM.
As for `COc1ccc([C@H]2C(=O)N(C3CCN(C(=O)n4cncn4)CC3)[C@@H]2c2ccc(OC)c(OC)c2)cc1` (racemic), the IC50 in experiment [2] stood at 0.725 µM.
On to `O=C1[C@H](c2ccc(F)cc2)[C@@H](c2ccc3c(c2)OCO3)N1C1CCN(C(=O)n2cncn2)CC1` [listing 1 of 2 here], for which, in experiment [3], the Ratio IC50 came out at 880.
Regarding `COc1ccc([C@H]2C(=O)N(C3CCN(C(=O)n4cncn4)CC3)[C@@H]2c2ccc3c(c2)OCO3)cc1` (racemic), in experiment [2], the IC50 worked out at 2.59 µM.
As to `O=C(Oc1ccc([N+](=O)[O-])cc1)N1CCC(C(O)(c2ccc3c(c2)OCO3)c2ccc3c(c2)OCO3)CC1`, the IC50 in experiment [4] is > 10 µM.
With `O=C1[C@H](c2ccc(F)cc2)[C@@H](c2ccc3c(c2)OCO3)N1C1CCN(Cc2ccccc2)CC1` (racemic), the IC50 at Monoglyceride lipase [1] is > 10 µM.
Consider `O=C(OC(C(F)(F)F)C(F)(F)F)N1CCC(N2C(=O)[C@H](c3ccc(F)cc3)[C@H]2c2ccc3c(c2)OCO3)CC1` (racemic), for which, in experiment [2], the IC50 was > 50 µM.
As for `O=C1[C@H](c2ccc(F)cc2)[C@@H](c2ccc3c(c2)OCO3)N1C1CCNCC1` (racemic), on Monoglyceride lipase [1], the IC50 is > 10 µM.
On the same count and under the same terms, with `O=C1[C@H](c2ccc(F)cc2)[C@@H](c2ccc3c(c2)OCO3)N1C1CCN(C(=O)n2ccnc2)CC1` (racemic) the figure was > 10 µM.
Consider `O=C1[C@@H](c2ccc(F)cc2)[C@H](c2ccc3c(c2)OCO3)N1C1CCN(C(=O)n2cncn2)CC1`, for which the IC50 worked out at 7.74 µM in experiment [5], 0.0312 µM on Monoglyceride lipase [1] and 0.728 µM at Monoglyceride lipase [6]. Moreover, the Ratio IC50 in experiment [3] came to 248.
Take `O=C(Oc1ccc([N+](=O)[O-])cc1)N1CCC(N2C(=O)[C@H](c3ccc(F)cc3)[C@H]2c2ccc3c(c2)OCO3)CC1` (racemic): the IC50 was > 10 µM in experiment [5] and 0.00141 µM at Monoglyceride lipase [1]. Also, the Ratio IC50 in experiment [3] was > 7.
With `COc1ccc([C@H]2C(=O)N(C3CCN(C(=O)n4cncn4)CC3)[C@@H]2c2ccc(OC)cc2)cc1` (racemic), the IC50 in experiment [2] turned out to be 3.68 µM.
Turning to `COc1ccc([C@H]2C(=O)N(C3CCN(C(=O)n4cncn4)CC3)[C@@H]2c2ccc(OC)c(OC)c2)cc1OC` (racemic), the IC50 in experiment [2] was > 10 µM.
`O=C1[C@H](c2ccc(F)cc2)[C@@H](c2ccc3c(c2)OCO3)N1C1CCN(C(=O)n2cncn2)CC1` [listing 2 of 2 here]: the IC50 is 4.05 µM in experiment [5], 0.0046 µM at Monoglyceride lipase [1] and 0.104 µM at Monoglyceride lipase [6].
